Data reported in ChEMBL document CHEMBL1135463 (J Med Chem, 2002).
Values after ≈ are worked out from the molar mass of the structure shown. Active and inactive are the calls of the source. The calls are words filed in the database; no cut-off is given here.

Experiments:
[1] = test system: Escherichia coli; assay: The minimum inhibitory concentration (MIC) that inhibits all visible growth of the Escherichia coli (bacteria) at 64 ug/mL; NI is no inhibition; type: functional, organism-based
In short: (§1)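 Broth microdilution following NCCLS reference methods (M7-A4 for aerobic bacteria, the yeast broth dilution standard for fungi). MIC is the lowest compound concentration giving optically clear wells, with no visible growth of the test organism.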

[2] = In vitro growth inhibition of NCI-H460 (human non-small cell lung carcinoma) cell line.; type: functional
[3] = test system: Enterobacter cloacae; assay: The minimum inhibitory concentration (MIC) that inhibits all visible growth of the Enterobacter cloacae (bacteria) at 64 ug/mL; NI is no inhibition; type: functional, organism-based; in short: as §1
[4] = test system: Stenotrophomonas maltophilia; assay: The minimum inhibitory concentration (MIC) that inhibits all visible growth of the Stenotrophomonas maltophilia (bacteria) at 64 ug/mL; NI is no inhibition; type: functional, organism-based; in short: as §1
[5] = test system: Enterococcus faecalis; assay: the minimum inhibitory concentration (MIC) that inhibits all visible growth of the Enterococcus faecalis (bacteria) at 64 ug/mL; NI is no inhibition; type: functional, organism-based; in short: as §1
[6] = test system: SF-268; assay: In vitro growth inhibition of central nervous system SF-268 cell line.; type: functional; details: Homo sapiens
[7] = test system: KM-20L2; assay: In vitro growth inhibition of KM20L2 cell line.; type: functional; details: Homo sapiens
[8] = test system: MCF7; assay: Cell growth inhibition of breast MCF-7 cells, expressed as 50% reduction in the net protein increase; type: functional; details: Homo sapiens
[9] = test system: Enterococcus faecalis; assay: The minimum inhibitory concentration (MIC) that inhibits all visible growth of the Enterococcus faecalis (bacteria) at 64 ug/mL; NI is no inhibition; type: functional, organism-based; in short: as §1
[10] = test system: Staphylococcus aureus; assay: The minimum inhibitory concentration (MIC) that inhibits all visible growth of the Staphylococcus aureus (bacteria) at 64 ug/mL; NI is no inhibition; type: functional, organism-based; in short: as §1
[11] = test system: BXPC-3; assay: In vitro growth inhibition of BXPC-3 (human pancreatic adenocarcinoma) cell line.; type: functional
[12] = test system: Micrococcus luteus; assay: the minimum inhibitory concentration (MIC) that inhibits all visible growth of the Micrococcus luteus (bacteria) at 64 ug/mL; NI is no inhibition; type: functional, organism-based; in short: as §1
[13] = test system: Candida albicans; assay: The minimum inhibitory concentration (MIC) that inhibits all visible growth of the Candida albicans (fungus) at 64 ug/mL; NI is no inhibition; type: functional, organism-based; in short: as §1
[14] = test system: Streptococcus pneumoniae; assay: The minimum inhibitory concentration (MIC) that inhibits all visible growth of the Streptococcus pneumoniae (bacteria); type: functional; in short: as §1
[15] = test system: Neisseria gonorrhoeae; assay: The minimum inhibitory concentration (MIC) that inhibits all visible growth of the Neisseria gonorrhoeae (bacteria); value may ranges from (32 - 64); type: functional; in short: as §1
[16] = test system: DU-145; assay: In vitro growth inhibition of DU-145 (human prostate carcinoma) cell line.; type: functional
[17] = test system: Cryptococcus neoformans; assay: Minimum inhibitory concentration (MIC) that inhibits all visible growth of the Cryptococcus neoformans (fungus) at 64 ug/mL; NI is no inhibition; type: functional, organism-based; in short: as §1
[18] = test system: P388; assay: In vitro inhibition of P388 (murine leukemia) cell proliferation.; type: functional; details: Mus musculus, read-out: ED50 (the source's name)
[19] = test system: Neisseria gonorrhoeae; assay: The minimum inhibitory concentration (MIC) that inhibits all visible growth of the Neisseria gonorrhoeae (bacteria); type: functional; in short: as §1
[20] = test system: Micrococcus luteus; assay: the minimum inhibitory concentration (MIC) that inhibits all visible growth of the Micrococcus luteus (bacteria); type: functional; in short: as §1
[21] = target: T1, Tubulin (Bos taurus) (UniProt Q6B856+Q862L2+Q862F3); assay: Inhibition of radiolabeled [3H]colchicine binding to tubulin at a concentration of 2 uM of the compound; type: protein assay
In short: (§2)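 [3H]colchicine 5.0 µM incubated with tubulin 1.0 µM plus inhibitor at the stated level, 10 min at 37 °C, then colchicine binding measured. Reported as percent inhibition.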

[22] = target: Tubulin (Bos taurus, UniProt Q6B856+Q862L2+Q862F3); assay: Inhibition of tubulin polymerization reported as IC50; type: functional
In short: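 Tubulin at 10 µM with a range of drug concentrations. Extent of assembly read after 20 min at 30 °C. IC50 taken from the concentration needed to halve assembly.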

[23] = test system: NCI-H460; assay: Cell growth inhibition of lung-NSC NCI-H460 cells, expressed as 50% reduction in the net protein increase; type: functional; details: Homo sapiens
In short: (§3)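 Human tumour lines kept in 5% FBS/RPMI-1640, plated and incubated 24 h before compound dilutions were added. Exposure 48 h, then TCA fixation, washing and sulforhodamine B staining, with optical density read on a plate reader. GI50 is the concentration giving a 50% reduction in net protein increase, calculated from the OD data.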

[24] = test system: P388; assay: Evaluated for cell growth inhibition of the mouse leukemia P388 cells in 10% horse serum/Fisher media; type: functional; details: read-out: ED50 (the source's name)
In short: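 Murine P388 leukaemia cells grown in 10% horse serum/Fisher medium, incubated 24 h, then compound dilutions added. After 48 h, cells counted on a Coulter Z1 particle counter and the ED50 for growth inhibition calculated.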

[25] = test system: KM-20L2; assay: Cell growth inhibition of colon KM20L2 cells, expressed as 50% reduction in the net protein increase; type: functional; details: Homo sapiens; in short: as §3
[26] = target: T1, Tubulin (Bos taurus); assay: Inhibition of radiolabeled [3H]colchicine binding to tubulin at a concentration of 5 uM of the compound; type: protein assay; in short: as §2
[27] = test system: SF-268; assay: Cell growth inhibition of central nervous system (CNS) SF-268 cells, expressed as 50% reduction in the net protein increase; type: functional; details: Homo sapiens; in short: as §3
[28] = test system: Micrococcus luteus; assay: The minimum inhibitory concentration (MIC) that inhibits all visible growth of the Micrococcus luteus (bacteria) at 64 ug/mL; NI is no inhibition; type: functional, organism-based; in short: as §1

Row | SMILES | GI50 [2] | GI50 [6] | GI50 [7] | GI50 [8] | GI50 [11] | MIC [14] | GI50 [16] | EC50 [18] | also measured
1 | COc1cc(OC)cc(C(=O)c2ccc(O)cc2)c1 | 3 µg/mL (≈ 11.6 µM) | 3.8 µg/mL (≈ 14.7 µM) | 3.6 µg/mL (≈ 13.9 µM) | 2.2 µg/mL (≈ 8.52 µM) | 4 µg/mL (≈ 15.5 µM) | 64 µg/mL (≈ 248 µM) | 4.1 µg/mL (≈ 15.9 µM) | 24.8 µg/mL (≈ 96 µM) | MIC [1]: inactive; MIC [3]: inactive; MIC [4]: inactive; MIC [5]: inactive; MIC [9]: inactive; MIC [10]: inactive; MIC [12]: inactive; MIC [13]: inactive; MIC [15]: 64 µg/mL (≈ 248 µM); MIC [17]: inactive
2 | COc1ccc(/C=C\c2cc(O)cc(OC)c2)cc1 | 0.72 µg/mL (≈ 2.81 µM) | – | – | – | – | – | – | 3.82 µg/mL (≈ 14.9 µM) | –
3 | Oc1ccc(/C=C/c2cc(O)cc(O)c2)cc1 [RESVERATROL] | – | – | – | – | – | – | – | 4.49 µg/mL (≈ 19.7 µM) | MIC [19]: 16 µg/mL (≈ 70.1 µM)
4 | COc1ccc(/C=C/c2cc(O)cc(OC)c2)cc1 | – | – | – | – | – | – | – | 31.5 µg/mL (≈ 123 µM) | MIC [20]: 16 µg/mL (≈ 62.4 µM)
5 | O=C(c1ccc(O)cc1)c1cc(O)cc(O)c1 | 25 µg/mL (≈ 109 µM) | 22.3 µg/mL (≈ 96.9 µM) | 24.5 µg/mL (≈ 106 µM) | 30.6 µg/mL (≈ 133 µM) | 20.5 µg/mL (≈ 89 µM) | 64 µg/mL (≈ 278 µM) | 15 µg/mL (≈ 65.2 µM) | > 100 µg/mL | –
6 | COc1ccc(C(=O)c2cc(OC)c(OC)c(OC)c2)cc1O [PHENSTATIN] | – | – | – | – | – | – | – | – | inhibition [21]: 73%; IC50 [22]: 1100 nM; GI50 [23]: 5.7 ng/mL (≈ 0.0179 µM); EC50 [24]: 3.3 ng/mL (≈ 0.0104 µM); GI50 [25]: 0.04 µg/mL (≈ 0.126 µM); inhibition [26]: 85%; GI50 [27]: 0.052 µg/mL (≈ 0.163 µM)
7 | COc1cc(/C=C\c2ccc(OP(=O)(OCc3ccccc3)OCc3ccccc3)cc2)cc(OC)c1 | 10.7 µg/mL (≈ 20.7 µM) | 38.5 µg/mL (≈ 74.5 µM) | 24.7 µg/mL (≈ 47.8 µM) | 9 µg/mL (≈ 17.4 µM) | 5.4 µg/mL (≈ 10.5 µM) | – | 35.6 µg/mL (≈ 68.9 µM) | 4.45 µg/mL (≈ 8.62 µM) | –
8 | COc1ccc(C(=O)c2cc(O)cc(O)c2)cc1 | 16.6 µg/mL (≈ 68 µM) | 24.5 µg/mL (≈ 100 µM) | 24.5 µg/mL (≈ 100 µM) | 21.7 µg/mL (≈ 88.8 µM) | 21.2 µg/mL (≈ 86.8 µM) | – | 15 µg/mL (≈ 61.4 µM) | 17.8 µg/mL (≈ 72.9 µM) | –
9 | COc1cc(O)cc(C(=O)c2ccc(O)cc2)c1 | 12.1 µg/mL (≈ 49.5 µM) | 26.4 µg/mL (≈ 108 µM) | 31.6 µg/mL (≈ 129 µM) | 26.8 µg/mL (≈ 110 µM) | 21.7 µg/mL (≈ 88.8 µM) | 64 µg/mL (≈ 262 µM) | 16.5 µg/mL (≈ 67.6 µM) | 26.2 µg/mL (≈ 107 µM) | MIC [1]: inactive; MIC [28]: inactive; MIC [3]: inactive; MIC [4]: inactive; MIC [9]: inactive; MIC [10]: inactive; MIC [19]: 32 µg/mL (≈ 131 µM); MIC [13]: inactive; MIC [17]: inactive
10 | Oc1ccc(/C=C\c2cc(O)cc(O)c2)cc1 [CIS-RESVERATROL] | 13.2 µg/mL (≈ 57.8 µM) | 5 µg/mL (≈ 21.9 µM) | 22 µg/mL (≈ 96.4 µM) | 14.8 µg/mL (≈ 64.8 µM) | 15.5 µg/mL (≈ 67.9 µM) | – | 10.2 µg/mL (≈ 44.7 µM) | 24.4 µg/mL (≈ 107 µM) | –
